Laboratory results reported in ChEMBL document CHEMBL1137518, “Synthesis, biological evaluation and molecular modelling of sulfonohydrazides as selective PI3K p110alpha inhibitors” (Bioorg Med Chem, 2007).

What was measured:
[1] = molecular target: T1, Phosphatidylinositol 4,5-bisphosphate 3-kinase catalytic subunit delta isoform (Homo sapiens, UniProt O00329); assay: Inhibition of human recombinant p110delta
T1 sequence (O00329 whole entry): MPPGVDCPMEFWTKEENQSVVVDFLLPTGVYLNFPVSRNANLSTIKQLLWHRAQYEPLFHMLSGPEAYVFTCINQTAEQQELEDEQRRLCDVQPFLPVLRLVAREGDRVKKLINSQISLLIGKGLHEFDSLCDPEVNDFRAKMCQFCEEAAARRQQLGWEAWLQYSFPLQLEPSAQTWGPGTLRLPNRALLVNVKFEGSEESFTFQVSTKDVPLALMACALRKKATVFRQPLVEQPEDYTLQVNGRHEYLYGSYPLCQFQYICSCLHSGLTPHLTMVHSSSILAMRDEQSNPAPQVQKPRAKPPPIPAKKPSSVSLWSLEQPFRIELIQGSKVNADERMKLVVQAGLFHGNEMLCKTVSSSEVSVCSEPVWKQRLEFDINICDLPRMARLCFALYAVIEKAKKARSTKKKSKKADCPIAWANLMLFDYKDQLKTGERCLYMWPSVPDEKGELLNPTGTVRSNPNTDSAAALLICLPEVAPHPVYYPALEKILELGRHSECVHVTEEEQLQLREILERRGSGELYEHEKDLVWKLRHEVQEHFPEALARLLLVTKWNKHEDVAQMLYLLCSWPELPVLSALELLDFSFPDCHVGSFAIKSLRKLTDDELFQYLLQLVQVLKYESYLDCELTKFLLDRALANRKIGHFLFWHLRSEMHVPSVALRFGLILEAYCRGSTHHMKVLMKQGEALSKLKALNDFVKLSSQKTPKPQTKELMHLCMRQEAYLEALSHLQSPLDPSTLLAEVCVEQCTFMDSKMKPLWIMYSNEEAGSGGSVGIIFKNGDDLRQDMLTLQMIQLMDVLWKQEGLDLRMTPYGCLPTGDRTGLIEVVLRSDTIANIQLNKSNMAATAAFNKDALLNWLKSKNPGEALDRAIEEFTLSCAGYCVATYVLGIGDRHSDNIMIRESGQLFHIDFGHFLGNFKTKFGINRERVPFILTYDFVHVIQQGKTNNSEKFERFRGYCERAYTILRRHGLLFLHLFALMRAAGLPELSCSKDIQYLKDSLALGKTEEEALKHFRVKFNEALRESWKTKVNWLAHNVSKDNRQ
Outline: (§1)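 Recombinant p110/p85 complexes (p110d/p85 commercial; p110a/p85 and p110b/p85 prepared in-house), 0.1 µg enzyme with 10 µg L-α-phosphatidylinositol in Tris-HCl pH 7.4/NaCl/EDTA buffer, 1% DMSO final. 1 h at room temperature, stopped with HCl. Lipids extracted, resolved by TLC, radiolabel quantified. Means of two experiments.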

[2] = molecular target: Phosphatidylinositol 4,5-bisphosphate 3-kinase catalytic subunit alpha isoform (Homo sapiens, UniProt P42336); assay: Inhibition of human recombinant p110alpha; outline: as §1
Sequence of Phosphatidylinositol 4,5-bisphosphate 3-kinase catalytic subunit alpha isoform (P42336 whole entry, canonical isoform): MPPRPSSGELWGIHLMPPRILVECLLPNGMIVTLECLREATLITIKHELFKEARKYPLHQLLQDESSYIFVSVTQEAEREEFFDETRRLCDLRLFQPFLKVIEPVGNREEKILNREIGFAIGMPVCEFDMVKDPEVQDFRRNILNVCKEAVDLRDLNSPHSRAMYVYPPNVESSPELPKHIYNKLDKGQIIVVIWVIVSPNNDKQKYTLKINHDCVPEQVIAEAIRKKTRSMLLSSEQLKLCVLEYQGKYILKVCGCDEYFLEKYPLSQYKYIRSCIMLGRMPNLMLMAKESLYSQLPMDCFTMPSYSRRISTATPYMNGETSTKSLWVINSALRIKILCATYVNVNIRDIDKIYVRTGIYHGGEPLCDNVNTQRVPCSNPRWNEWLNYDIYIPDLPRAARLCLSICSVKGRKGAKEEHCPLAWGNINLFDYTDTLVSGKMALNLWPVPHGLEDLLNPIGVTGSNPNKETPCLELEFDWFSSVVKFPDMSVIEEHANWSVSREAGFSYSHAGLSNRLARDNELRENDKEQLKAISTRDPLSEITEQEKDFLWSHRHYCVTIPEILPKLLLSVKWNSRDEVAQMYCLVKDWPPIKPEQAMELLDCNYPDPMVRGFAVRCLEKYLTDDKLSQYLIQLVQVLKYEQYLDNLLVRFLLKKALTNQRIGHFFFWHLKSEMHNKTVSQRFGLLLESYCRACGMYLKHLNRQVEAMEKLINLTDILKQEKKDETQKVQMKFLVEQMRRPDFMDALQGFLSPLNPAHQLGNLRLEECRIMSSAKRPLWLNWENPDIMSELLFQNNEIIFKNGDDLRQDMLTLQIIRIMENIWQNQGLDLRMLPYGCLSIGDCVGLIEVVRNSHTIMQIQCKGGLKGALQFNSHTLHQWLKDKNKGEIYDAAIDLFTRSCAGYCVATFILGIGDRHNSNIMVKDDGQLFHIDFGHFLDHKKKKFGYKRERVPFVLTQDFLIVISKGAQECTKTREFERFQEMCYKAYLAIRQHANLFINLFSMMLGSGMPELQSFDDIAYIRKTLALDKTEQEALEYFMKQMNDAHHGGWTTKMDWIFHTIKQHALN

[3] = Antiproliferative activity against human NZOV9 cells; type: functional, cell-based
Outline: (§2)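 Early-passage human cancer cell lines grown in alpha-modified MEM with insulin, transferrin, selenite and 5% FBS; 1000 cells per well. Drug added in 10-fold concentration steps up to 20 µM; incubated five days under 5% O2, 5% CO2, 90% N2. [3H]thymidine (0.04 µCi/well) added for the last 6 h, incorporation counted. Duplicates per dose; IC50 from exponential least-squares fit.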

[4] = Antiproliferative activity against human NZB5 cells; type: functional, cell-based; outline: as §2
[5] = molecular target: Phosphatidylinositol 4,5-bisphosphate 3-kinase catalytic subunit beta isoform (Homo sapiens, UniProt P42338); assay: Inhibition of human recombinant p110beta; outline: as §1
Sequence of Phosphatidylinositol 4,5-bisphosphate 3-kinase catalytic subunit beta isoform (P42338 whole entry, canonical isoform): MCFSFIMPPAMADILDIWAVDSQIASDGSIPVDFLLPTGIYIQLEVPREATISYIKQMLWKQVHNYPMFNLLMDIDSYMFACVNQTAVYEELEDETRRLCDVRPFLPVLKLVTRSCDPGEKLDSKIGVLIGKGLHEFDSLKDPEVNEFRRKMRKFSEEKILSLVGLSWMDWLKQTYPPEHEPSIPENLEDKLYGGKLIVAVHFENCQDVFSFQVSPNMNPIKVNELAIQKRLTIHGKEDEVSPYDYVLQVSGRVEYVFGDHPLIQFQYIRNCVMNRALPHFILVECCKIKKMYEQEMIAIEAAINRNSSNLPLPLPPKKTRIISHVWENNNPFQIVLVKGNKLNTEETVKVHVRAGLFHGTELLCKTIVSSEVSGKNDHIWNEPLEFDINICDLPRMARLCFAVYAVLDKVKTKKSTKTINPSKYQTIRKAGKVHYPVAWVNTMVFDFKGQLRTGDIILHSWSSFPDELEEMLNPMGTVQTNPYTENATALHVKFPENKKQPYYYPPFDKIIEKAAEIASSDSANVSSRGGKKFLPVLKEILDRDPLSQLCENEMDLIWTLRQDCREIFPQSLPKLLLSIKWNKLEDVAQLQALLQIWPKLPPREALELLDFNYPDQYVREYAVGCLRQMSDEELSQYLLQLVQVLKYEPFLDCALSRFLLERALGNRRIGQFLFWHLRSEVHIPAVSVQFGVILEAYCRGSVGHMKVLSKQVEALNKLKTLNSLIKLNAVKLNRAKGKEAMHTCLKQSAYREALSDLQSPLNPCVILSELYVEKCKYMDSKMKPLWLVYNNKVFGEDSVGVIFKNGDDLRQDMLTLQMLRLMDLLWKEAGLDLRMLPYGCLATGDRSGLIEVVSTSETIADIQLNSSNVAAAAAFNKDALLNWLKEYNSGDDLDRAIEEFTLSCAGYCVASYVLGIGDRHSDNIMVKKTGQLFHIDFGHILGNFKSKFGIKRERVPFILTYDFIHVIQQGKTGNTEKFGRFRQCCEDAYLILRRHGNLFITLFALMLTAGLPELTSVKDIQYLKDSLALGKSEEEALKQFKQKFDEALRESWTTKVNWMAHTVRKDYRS

| IC50 [1] [µM] | IC50 [2] [µM] | IC50 [5] [µM] | SMILES | IC50 [3] [µM] | IC50 [4] [µM] |
| --- | --- | --- | --- | --- | --- |
| 5.4 | 0.86 | > 10 | Cc1ccc([N+](=O)[O-])cc1S(=O)(=O)N(C)/N=C/c1cnc2ccccn12 | 0.68 | 0.35 |
| > 10 | > 10 | > 10 | Cc1ccc([N+](=O)[O-])cc1S(=O)(=O)N(C)/N=C/c1cnc2n1CCCC2 | 10 | 10 |
| > 10 | > 10 | > 10 | Cc1ccc([N+](=O)[O-])cc1S(=O)(=O)N(C)/N=C/c1ncn2ccccc12 |  | 3.3 |
| > 10 | > 10 | > 10 | Cc1ccc([N+](=O)[O-])cc1S(=O)(=O)N(C)/N=C/c1cn(C)c2ccccc12 | > 20 | 15 |
| > 10 | > 10 | > 10 | Cc1ccc([N+](=O)[O-])cc1S(=O)(=O)N(C)/N=C/c1cnc2ccccc2c1 | 6 | 3 |
| 3.6 | 0.8 | > 10 | Cc1ccc([N+](=O)[O-])cc1S(=O)(=O)N(C)/N=C/c1cncc2ccccc12 | 0.5 | 0.89 |
| 9 | 2.2 | > 10 | Cc1ccc([N+](=O)[O-])cc1S(=O)(=O)N(C)/N=C/c1cncc2ccc(Br)cc12 | 4.2 | 5.1 |
| > 10 | 5 | > 10 | Cc1ccc([N+](=O)[O-])cc1S(=O)(=O)N(C)/N=C/c1onc2ccccc12 | 3.3 | 3.9 |
| > 10 | > 10 | > 10 | Cc1ccc([N+](=O)[O-])cc1S(=O)(=O)N(C)/N=C/c1coc2ccccc12 | 8.5 | 12 |
|  |  |  | Cc1ccc([N+](=O)[O-])cc1S(=O)(=O)N(C)/N=C/c1cnc2ccc(Br)cn12 |  | 0.069 |
| > 10 | > 10 | > 10 | Cc1ccc([N+](=O)[O-])cc1S(=O)(=O)N(C)/N=C/c1ncc2ccccn12 | 1.2 | 2.1 |
| > 10 | 2.3 | > 10 | Cc1ccc([N+](=O)[O-])cc1S(=O)(=O)N(C)/N=C/c1ccnc2ccccc12 | 0.8 | 1.5 |
| > 10 | > 10 | > 10 | Cc1ccc([N+](=O)[O-])cc1S(=O)(=O)N(C)/N=C/c1cncc2cc(Br)ccc12 | 11 | 6.6 |
| > 10 | > 10 | > 10 | Cc1ccc([N+](=O)[O-])cc1S(=O)(=O)N(C)/N=C/c1cncc2c(Br)cccc12 | 12 | 5.7 |
| > 10 | > 10 | > 10 | Cc1ccc([N+](=O)[O-])cc1S(=O)(=O)N(C)/N=C/c1csc2ccccc12 | > 20 | > 20 |
| > 10 | > 10 | > 10 | Cc1ccc([N+](=O)[O-])cc1S(=O)(=O)N(C)/N=C/c1cccc2ccccc12 | > 20 | > 20 |

| SMILES | IC50 [1] [µM] | IC50 [2] [µM] | IC50 [5] [µM] | IC50 [3] [µM] | IC50 [4] [µM] |
| --- | --- | --- | --- | --- | --- |
| Cc1ccc([N+](=O)[O-])cc1S(=O)(=O)N(C)/N=C/c1cncn1C | > 10 | > 10 | > 10 | > 20 | > 20 |
